Results collected from several papers.
Target: Mitogen-activated protein kinase kinase kinase 3 (MAP3K3, Homo sapiens, UniProt Q99759)
Sequence (Q99759 1-626, as in one of the studies): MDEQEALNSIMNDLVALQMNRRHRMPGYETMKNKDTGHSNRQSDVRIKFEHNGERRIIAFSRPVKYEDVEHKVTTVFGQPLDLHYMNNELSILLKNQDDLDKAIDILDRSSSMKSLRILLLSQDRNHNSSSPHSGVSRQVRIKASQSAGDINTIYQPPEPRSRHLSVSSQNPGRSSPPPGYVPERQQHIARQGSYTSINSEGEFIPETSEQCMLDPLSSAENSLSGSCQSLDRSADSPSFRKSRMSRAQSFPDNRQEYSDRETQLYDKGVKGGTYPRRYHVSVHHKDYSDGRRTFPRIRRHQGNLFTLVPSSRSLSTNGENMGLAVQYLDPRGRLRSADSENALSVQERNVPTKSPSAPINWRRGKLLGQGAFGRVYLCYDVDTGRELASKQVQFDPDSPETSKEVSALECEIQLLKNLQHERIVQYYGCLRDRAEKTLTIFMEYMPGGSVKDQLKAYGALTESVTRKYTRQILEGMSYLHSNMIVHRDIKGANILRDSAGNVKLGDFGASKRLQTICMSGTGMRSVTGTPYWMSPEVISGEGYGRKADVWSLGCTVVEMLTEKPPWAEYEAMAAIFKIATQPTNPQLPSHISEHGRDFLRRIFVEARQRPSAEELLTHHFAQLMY

Cc1nn(C)cc1-c1nc2c(N3CCN(Cc4ccc(Cl)cc4)CC3)c(Cl)cnc2[nH]1 — remaining binding (binding, competition with immobilised ligand; 1 µM): 91%
CC(C)(C)c1cc(C=C(C#N)C#N)cc(Br)c1O — remaining activity (enzyme activity, inhibitor; 0.5 µM): 118%
Cn1cc(-c2cccc(N3CCc4c(sc5c4CC(C)(C)C5)C3=O)c2CO)cc(Nc2ccncn2)c1=O — inhibition (enzyme activity, inhibitor; 1 µM): 3%
O=c1[nH]c2ccccc2n1C1CCN(Cc2ccc(-c3[nH]c4cc5ncnc5cc4nc3-c3ccccc3)cc2)CC1 — remaining signal (cell-free assay; 0.5 µM): 101%
Cn1cc(-c2cc(F)cc(N3CCn4c(cc5c4CCCC5)C3=O)c2CO)cc(Nc2ccc(N3CCN(C4COC4)CC3)cn2)c1=O — inhibition (enzyme activity, inhibitor; 0.1 µM): 1%
Cn1cncc1[C@@](O)(COc1ccc(C#N)cc1-c1ccc(OC(F)(F)F)cc1)c1ccc(C#N)cc1 — remaining binding (cell-free assay, competition with immobilised ligand; 1 µM): 81%
COCc1c(-c2cc3cc(C)cc(OC)c3s2)c2c(N)ncnn2c1CN1CCNC(=O)C1 — inhibition (cell-free assay, competition with immobilised ligand; 1 µM): 95.3%
COc1ncccc1-c1cnn2ccc(N3CCN(C(=O)OC(C)C)CC3)nc12 — remaining binding (binding, competition with immobilised ligand; 1 µM): 100%
Nc1ncc(-c2nc(N3CCOCC3)nc(N3CCOCC3)n2)c(C(F)F)n1 — remaining binding (binding, competition with immobilised ligand; 10 µM): 72%
